Only some compounds are listed: those with a hit (about 1.7% of all), similar ones and a draw of the others.
Scp1 inh = Scp-1 (human) phosphatase inhibition; Recombinant Scp1, phosphopeptide, malachite green phosphate absorbance; Q9GZU7; inhibition, % at 20 µM; 0.88% of 340,000 active;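 active = inhibition above about 50% at 20 µM, limit read from the data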
Target sequence (Q9GZU7 76-261 limits assumed): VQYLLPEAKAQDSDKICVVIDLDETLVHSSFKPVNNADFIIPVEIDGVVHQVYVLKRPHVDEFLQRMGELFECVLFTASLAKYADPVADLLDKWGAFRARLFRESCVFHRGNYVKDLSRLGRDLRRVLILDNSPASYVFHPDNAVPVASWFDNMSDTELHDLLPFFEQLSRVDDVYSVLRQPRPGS
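Test system – truncated SCP-1 phosphatase (76-261aa) · Reagent – Phosphorylated 17-residue peptide substrate · Incubation – 45 min room-temperature reaction, 5 min colour, 30 min stabiliser · Detection – colorimetric phosphate reagent with accelerator and stabiliser, absorbance at 630 nm · Measure – % inhibition at 20 µM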
SUMO1-SIM PPI = alters human SUMO1 binding to SIM partners; 0.33% of 360,000 active; inhibition, % at 20 µM; P63165; SUMO1 binding to a labelled peptide, TR-FRET, 1 h; in the data active = inhibition above about 37%
Target sequence (P63165 whole entry, looked up): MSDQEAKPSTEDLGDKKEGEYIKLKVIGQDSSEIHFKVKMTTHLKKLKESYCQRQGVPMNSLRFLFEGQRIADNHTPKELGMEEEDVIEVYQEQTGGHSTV
DNMT1 block = DNMT1 (human) enzyme inhibition; P26358; DNMT1 molecular beacon, Hinp1I cleavage, fluorescence; inhibition (reported as % activation of signal), % at 10 µM; 0.83% of 360,000 active; AID 588458; in the data active = inhibition above about 50%
LMPTP block = LMPTP (human) inhibition; P24666; recombinant LMPTP-A, OMFP fluorogenic substrate, fluorescence intensity; inhibition, % at 20 µM; 0.22% of 360,000 active; AID 651560;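 active = compounds that cut the enzyme signal by at least half of the control window in the single-dose screen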
Target sequence (P24666 whole entry, looked up): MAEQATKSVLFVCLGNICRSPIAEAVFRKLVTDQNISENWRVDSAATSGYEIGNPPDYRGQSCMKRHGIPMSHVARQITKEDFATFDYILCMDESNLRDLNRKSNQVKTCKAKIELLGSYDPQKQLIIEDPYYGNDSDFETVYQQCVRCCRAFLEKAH
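Test system: LMPTP-A phosphatase enzyme. Amount: LMPTP-A at 0.625 nM final in the reaction. Reagent: OMFP substrate, 400 µM final. Times: 50 min at room temperature. Signal: endpoint fluorescence intensity from OMFP dephosphorylation. Read-out basis: % inhibition. Benchmarks: no-enzyme and uninhibited controls.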
STEP inh = inhibitors of human striatal-enriched phosphatase STEP. P54829. recombinant STEP, OMFP fluorogenic substrate, fluorescence. inhibition, % at 20 µM. 0.25% of 360,000 active. AID 588621;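 active = inhibition at 20 µM, scaled per plate between control wells, above about 37%, limit read from the data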
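Material: STEP (striatal-enriched tyrosine phosphatase) enzyme, cell-free | Medium: 50 mM Bis-Tris pH 6.0 with 2.5 mM DTT and 0.005% Tween 20 | Read-out: Percent inhibition scaled to no-enzyme and uninhibited-enzyme controls, plate-pattern corrected | Signal: Fluorescence read at 480 nm ex / 540 nm em | Times: 20 min reaction, room temperature, in the dark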
DNMT1 interf DR = beacon fluorescence artifact, dose response counter-screen; shares compounds with DNMT1 block; molecular beacon fluorescence, spectral interference counter-screen; IC50, µM; 200 tested, under 10 active; call rule not given here
DNMT1 inh conf = DNMT1 inhibition confirmation, single concentration. shares compounds with DNMT1 block. DNMT1 molecular beacon HinP1I cleavage, fluorescence. inhibition, % at 10 µM. 8% of 2,300 active;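 active = average inhibition of at least 30% in the single-concentration confirmation test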
Beacon interf = counter-screen for DNMT1 inhibitors: spectral interference | 1% of 2,300 active | activation (fluorescence interference), % at 10 µM | DNMT1 molecular beacon spectral interference counterscreen, fluorescence 485/520 | AID 602387 | shares compounds with DNMT1 block;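 active = activation of at least 30% at 10 µM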;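 note: DNMT1 catalytic domain with a HinP1I cleavage step and a FAM/dabcyl DNA beacon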
Of the large screens only hits and unclear results are named; the others gave an inactive call (follow-up assays come after a bar, where shown).

CC(=C\C(=O)O)/C(=C/c1ccc(C)o1)C(=O)O	Scp1 inh 56, DNMT1 block 78 | DNMT1 inh conf inactive | Beacon interf inactive
N#Cc1c(SCC(=O)Nc2nncs2)sc2c(O)cc(=O)[nH]c12	Scp1 inh 81, DNMT1 block 71 | DNMT1 inh conf inactive | Beacon interf inactive
CN(C(=O)c1ccc(NC(=O)Cc2ccc(NC(=O)C3CCCN(S(=O)(=O)c4cccc([N+](=O)[O-])c4)C3)cc2)cc1)C1CCCC1 (stereo unspecified)	none
CC(C)Cc1nnc(NC(=O)Cc2cccs2)s1	DNMT1 block 63 | DNMT1 inh conf inactive | Beacon interf inactive
O=C(N/N=C/c1cc(Br)c(O)c(Br)c1)c1cccc(C(F)(F)F)c1	DNMT1 block 74 | DNMT1 inh conf inactive | Beacon interf inactive
Cc1ccc(/C=C2/C(=O)c3ccc(C(=O)O)cc3C2=O)o1	DNMT1 block 74.4 | DNMT1 inh conf inactive | Beacon interf inactive
COc1ccc(CC(=O)Nc2nccs2)cc1OC	none
O=c1[nH]nnc2c1sc1nc(N3CCOCC3)c3c(c12)CCCC3	DNMT1 block 95 | DNMT1 inh conf inactive | Beacon interf inactive
COc1ccc(-c2nc(SC(C)C(=O)NC3CC3)n[nH]2)cc1 (stereo unspecified)	none
COc1ccc(N2CCN(C(=O)C(=O)c3cc(OC)c(OC)c(OC)c3)CC2)cc1	none (no result: Scp1 inh, DNMT1 block, STEP inh)
COCCNC(=S)N/N=C(\C)c1ccc(OC(F)F)cc1	DNMT1 block 62 | DNMT1 inh conf inactive | Beacon interf inactive
Cc1ccc(N2CCN(C(=O)C(=O)c3cccc([N+](=O)[O-])c3)CC2)cc1	none (no result: Scp1 inh, DNMT1 block, STEP inh)
CCc1ccc(NC(=O)[C@H](Cc2ccccc2)NC(=O)C2CCN(C(=O)[C@@H](N)CC(C)C)CC2)cc1	none
N#C/C(=C\c1ccc(O)c(O)c1)C(=O)c1ccc(O)c(O)c1	none
CCC(C)[C@H](NC(=O)[C@@H]1CSC2c3ccccc3C(=O)N21)C(=O)N1CCCCC1 (stereo partly specified)	none
Cc1cccc(NC(=S)N(CCCN2CCOCC2)C(C)c2cc3ccccc3o2)c1C (stereo unspecified)	DNMT1 block 54.2 | DNMT1 inh conf inactive | Beacon interf inactive
CC(C)Cn1c(N)c(C(=O)COC(=O)c2cc(-c3ccccc3)nc3ccccc23)c(=O)n(C)c1=O	none
COC(=O)C1=C(C)N(Cc2ccccc2)C(=NCc2ccccc2)N[C@H]1c1cccc(F)c1	none
CC(C)c1nnc(NC(=O)Cc2cccs2)s1	none
COc1ccccc1CNC(=O)COC(=O)c1cc(-c2ccco2)nc2ccccc12	Scp1 inh 82.5, DNMT1 block 99.8 | DNMT1 interf DR inactive | DNMT1 inh conf inactive | Beacon interf inactive
Cc1ccc(C(=O)CCC(=O)OCC(=O)Nc2ccc3[nH]c(=O)[nH]c3c2)cc1	none
CCN1/C(=C2/SC(=S)NC2=O)Sc2ccccc21	none
CN(C)c1ccc2cc(S(=O)(=O)O)cc(O)c2c1	Scp1 inh 67, DNMT1 block 63 | DNMT1 inh conf inactive | Beacon interf inactive
CCCCn1c(-c2ccc(Cl)c(Cl)c2)nc2cc3[nH]c(=O)c(C(C)C)nc3cc21	DNMT1 block 53.2 | DNMT1 inh conf inactive | Beacon interf inactive
O=C(O)c1ccc(C(=O)c2ccc3c(c2)C(=O)N(CCO)C3=O)cc1	DNMT1 block 88 | DNMT1 inh conf inactive | Beacon interf inactive
CCC(=O)N1N=C(c2c(-c3ccccc3)c3cc(Cl)ccc3[nH]c2=O)CC1c1ccco1 (stereo unspecified)	DNMT1 block 52 | DNMT1 inh conf inactive | Beacon interf inactive
Cc1nn(Cc2ccc(Cl)cc2)c(C)c1NC(=O)CSc1nc2c(c(C(F)(F)F)n1)CCc1ccccc1-2	DNMT1 block 51 | DNMT1 inh conf inactive | Beacon interf inactive
O=C(CC[C@H]1O[C@@H](n2cnc3c(NC(=O)c4ccccc4)ncnc32)[C@H](O)[C@@H]1O)NCc1nc2ccccc2[nH]1	SUMO1-SIM PPI 43.9, DNMT1 block 116.2 (no result: Scp1 inh) | DNMT1 inh conf inactive | Beacon interf inactive
CCOCCCNC(=O)C1CCN(S(=O)(=O)N2CCCC2)CC1	DNMT1 block 72.5 | DNMT1 inh conf inactive | Beacon interf inactive
Cc1nnn(-c2nonc2N)c1C(=O)N/N=C/c1cccc2ccccc12	DNMT1 block 60 | DNMT1 inh conf inactive | Beacon interf inactive
CCCCCN(C(=O)CCC(=O)OCCOc1cccc(Cl)c1)c1c(N)n(CCCC)c(=O)[nH]c1=O	none

Source: PubChem BioAssay
